Experimental data gathered from unrelated publications.
Protocols differ between the studies behind these lines.
Target: cGMP-dependent protein kinase 2 (PRKG2, Homo sapiens, UniProt Q13237)
Sequence (Q13237 1-762, as in one of the studies): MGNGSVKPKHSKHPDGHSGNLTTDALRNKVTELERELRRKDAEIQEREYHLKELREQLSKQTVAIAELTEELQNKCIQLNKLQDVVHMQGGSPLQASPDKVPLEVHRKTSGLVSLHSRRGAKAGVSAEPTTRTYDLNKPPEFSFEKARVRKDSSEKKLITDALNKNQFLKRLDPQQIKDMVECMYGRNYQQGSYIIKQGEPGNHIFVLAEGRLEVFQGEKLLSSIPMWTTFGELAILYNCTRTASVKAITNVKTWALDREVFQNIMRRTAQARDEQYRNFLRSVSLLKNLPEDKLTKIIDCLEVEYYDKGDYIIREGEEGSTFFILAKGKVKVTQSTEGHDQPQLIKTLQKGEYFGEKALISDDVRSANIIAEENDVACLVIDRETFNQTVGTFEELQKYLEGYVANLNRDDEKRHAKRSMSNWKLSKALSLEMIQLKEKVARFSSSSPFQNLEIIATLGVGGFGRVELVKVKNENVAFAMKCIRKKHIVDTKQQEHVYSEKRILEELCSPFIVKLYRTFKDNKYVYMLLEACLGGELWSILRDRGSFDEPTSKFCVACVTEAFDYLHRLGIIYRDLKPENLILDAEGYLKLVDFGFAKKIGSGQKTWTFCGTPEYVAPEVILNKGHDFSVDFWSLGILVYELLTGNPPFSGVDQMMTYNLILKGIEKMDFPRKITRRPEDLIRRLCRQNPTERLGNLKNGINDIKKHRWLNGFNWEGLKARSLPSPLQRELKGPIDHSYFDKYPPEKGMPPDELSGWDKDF

SMILES	assay	conditions	quantity	result
CSc1cccnc1N1CCN(Cc2nc3ccccc3[nH]2)CC1	cell-free assay, competition with immobilised ligand	1 µM	remaining binding	94%
Cn1cncc1C1=CN(c2ncnc3[nH]cnc23)CCS1	enzyme activity, inhibitor, radiometric	2 µM	inhibition	99.4%
CC(C)(C)c1nc(-c2cccc(NS(=O)(=O)c3c(F)cccc3F)c2F)c(-c2ccnc(N)n2)s1	enzyme activity, inhibitor, radiometric	1 µM	remaining activity	102%
CN1CC(Oc2cnc(C#N)cc2-c2ccn3nc(NC(=O)C4CC4)cc3c2)C1	enzyme activity, inhibitor	1 µM	inhibition	1%
C#Cc1cccc(Nc2ncnc3cc(OCCOC)c(OCCOC)cc23)c1	cell-free assay	0.5 µM	remaining signal	107%
CN(C)C1CCN(CC#Cc2nn(C3CCCC3)c3nc(NCc4ccccc4)ncc23)C1 (stereo not shown)	enzyme activity, inhibitor, FRET	10 µM	inhibition	5%
CCCS(=O)(=O)Nc1ccc(F)c(C(=O)c2c[nH]c3ncc(-c4ccc(Cl)cc4)cc23)c1F	enzyme activity, inhibitor	1 µM	inhibition	< 10%
CN(C)c1ncnc(-c2ccc3nc(Nc4cc(CN5CCN(C(=O)CC(F)(F)F)CC5)ccn4)[nH]c3c2)c1Cl	cell-free assay, competition with immobilised ligand	1 µM	remaining binding	40%
N#CCCc1ccc2c(c1)-c1[nH]c3ccc([N+](=O)[O-])cc3c1CC(=O)N2	cell-free assay	0.5 µM	remaining signal	93.9%
O=C(Nc1cccnn1)N1CCC(=Cc2cccc(Oc3ccc(C(F)(F)F)cn3)c2)CC1	cell-free assay, competition with immobilised ligand	1 µM	remaining binding	100%
CC(C)(O)[C@H]1CC[C@H](Nc2ccc3ncc(-c4cccc(C(F)(F)F)c4)n3n2)CC1	enzyme activity, inhibitor	1 µM	remaining activity	93.7%
CC1=C(C#N)[C@@H](c2ccc3[nH]nc(C)c3c2)C(C#N)=C(c2ccc(Cl)cc2)N1	cell-free assay, competition with immobilised ligand	1 µM	remaining binding	100%
Cn1cnc(Br)c1C1=CN(c2ncnc3[nH]cnc23)CCS1	enzyme activity, inhibitor, radiometric	50 nM	inhibition	43.1%
Cc1ccc(C(=O)Nc2ccc(CN3CCN(C)CC3)c(C(F)(F)F)c2)cc1C#Cc1cnc2cccnn12	enzyme activity, inhibitor	23.5 nM	remaining activity	82%
CN([C@@H]1CCc2c(CC(=O)O)c3ccccc3n2C1)S(=O)(=O)c1ccc(F)cc1	cell-free assay, competition with immobilised ligand	1 µM	remaining binding	100%
Cc1sc(C(=O)NC2COC2)cc1-n1cc(NC(=O)Nc2c(F)cccc2Cl)cn1	enzyme activity, inhibitor	10 µM	remaining activity	100%
Cc1ccc(NC(=O)c2ccc(CN3CCN(C)CC3)cc2)cc1Nc1nc(-c2cccnc2)cs1	cell-free assay	0.5 µM	remaining signal	95.4%
O=C(NCCCC1CCCCC1)c1ccc(CNC(=O)c2cnn(-c3ccccc3)c2C(F)(F)F)cc1	cell-free assay, competition with immobilised ligand	0.1 µM	remaining binding	89%
COc1cc2ncnc(Nc3ccc(Oc4ccccc4)cc3C)c2cc1OC	enzyme activity, inhibitor	1 µM	inhibition	3%
